The source of these data is the RNAGym collection of RNA variant scans (doi:10.1126/science.aae0568).

This sample holds only a part of the variants without activity.

The labels stand for the following.
B1: tRNA (parent)
chain: GUUCCGUUGGCGUAAUGGUAACGCGUCUCCCUCCUAAGGAGAAGACUGCGGGUUCGAGUCCCGUACGGAACG

The variants in this series derive from B1. Nature of the series: yeast fitness relative to wild type (ratio to wild type); higher = fitter; tRNA-Arg(CCU), competitive growth, 37 C, YPD. In a few lines: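 Changes in genotype frequencies gave Darwinian fitness relative to wild type. Frequencies were read by 100-nucleotide paired-end sequencing of gene amplicons before and after pooled Saccharomyces cerevisiae strains, carrying tRNA-Arg(CCU) gene variants at the native locus, were competed in YPD at 37°C for 24 hours in six replicates. A genotype was kept only with ≥ 100 starting reads, and estimates < 0.5 were set to 0.5.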
For the variant GUUCCGUUGGCGUAAUGGUAACGCGUUUCCCUCCUAAGGAGAAGACUGCGGGUUCGAGUCGCGUACGGAACG [C27U C61G], the yeast fitness turned out to be 0.647. The value for GUUCCGUUGGCGUAAUGGUAACGCGUUUCCCUCCUAAGGAGAAGACUGCGGGUUCGAGUCACGUACGGAACG [C27U C61A] was 0.62; that for GUUCCGUUGGCGUAAUGGUAACGCGUUUCCCUCCUAAGGAGAAGACUGCGAGUUCGAGACCCGUACGGAACG [C27U G51A U59A] was 0.568; that for GUUCCGUUGGCGUAAUGGUAACGCGUUGCCAUCCUAAGGAGAAGAUUGCGGGUUCGAGUCCCGUACGGAACG [C27U U28G C31A C46U] was ≤ 0.5. In the case of GUUCCGUUGGCGUAAUGGUAACGCGUUACCCACUUCAGGAGAAGACUGCGGGUUAGAGUCCCGUACGAAACG [C27U U28A U32A C34U A36C C55A G68A], the yeast fitness was ≤ 0.5. As for GUUCCGUUGGCGUAAUGGUAACGCGUUUCCCUCCUAAGGAGAAGACUGCGGGUUCGAGUCCCGUACAGAACG [C27U G67A], the yeast fitness was 1.02. In the case of GUUCCGUUGGCGUAAUGGUAACGCGUUUCCCUCCUAAGCAGAAGACUGUGGGUUCGAGUCCCCUACGGAACG [C27U G39C C49U G63C], the yeast fitness is ≤ 0.5.

Regarding GUUCCGUUGGCGUAAUGGUAACGCGUUUCCCUCCUAAGAAAAAGACUGCGGGUUCGAGUCCCGUACGGUACG [C27U G39A G41A A69U], the yeast fitness was 0.674. On to GUUCCGUUGGCGUAAUGGUAACGCGUUUCCCUCCUAAGGAGAAGACUGCGGGUUCGAGUCCAGUAUGGAACG [C27U C62A C66U], for which the yeast fitness is ≤ 0.5. Turning to GUUCCGUUGGCGUAAUGGUAACGCGUUACCCUCCUAAGGAGAAGACUGCGGGUUCGAGUCCCGUACGGAACG [C27U U28A], the yeast fitness came to 0.699.

As to GUUCCGUUGGCGUAAUGGUAACGCGUUCCCCUCCUAAGGAGAAGACUGCGGGUUCGAGUCCCGUACGGAACG [C27U U28C], the yeast fitness was 0.903. GUUCCGUUGGCGUAAUGGUAACGCGUUUCCCUCCUAAGGAGAAGACUGCGCGUUCGAGUCGCGUACGGAACG [C27U G51C C61G]: the yeast fitness is ≤ 0.5. On to GUUCCGUUGGCGUAAUGGUAACGCGUUUCCCUCCUAAGGAGAAGACUGCGGGUUCGAGUCCCGUAAGGAACG [C27U C66A], for which the yeast fitness was determined as 0.701. Take GUUCCGUUGGCGUAAUGGUAACGCGUUGCCCUGCUGAGGAGAAGACUGCGGGUUCGAGUCCCGUACGGAACG [C27U U28G C33G A36G]: the yeast fitness was ≤ 0.5. The value for GUUCCGUUGGCGUAAUGGUAACGCGUUGCCCUCCUAAGGCGAAGAAUGUGGGUUCGAGUCCCGUACGGAACG [C27U U28G A40C C46A C49U] was 0.995; that for GUUCCGUUGGCGUAAUGGUAACGCGUUUCCCUCCUAAAGAGAAGACUGCGGGUUCGAGUCUCGUAAGGAACG [C27U G38A C61U C66A] was ≤ 0.5. As for GUUCCGUUGGCGUAAUGGUAACGCGUUUCCCUCCUAAGGAGAAGACUGCGGGUUCGAGUCCUGUUCGGAACG [C27U C62U A65U], the yeast fitness was determined as 0.718. With GUUCCGUUGGCGUAAUGGUAACGCGUUUCCCUCCUAAGGAGAACACUGCGGGUUCGAGUCCCGUACGAAACG [C27U G44C G68A], the yeast fitness came out at 0.666. The value for GUUCCGUUGGCGUAAUGGUAACGCGUUUCCCUCCUAAGGAGAAGACUGCGGCUUCGAGUUCCGUACGGAACG [C27U G52C C60U] was 0.521; that for GUUCCGUUGGCGUAAUGGUAACGCGUUUCCCUCCUAAGGACAAGACUGCGGGUUCGAGUCCCGUACGGAACG [C27U G41C] was 0.898; that for GUUCCGUUGGCGUAAUGGUAACGCGUUUCCCUCCUAAGGAGAAAACUGUGGAUUCGCGUCCCGUACGGAACG [C27U G44A C49U G52A A57C] was ≤ 0.5. Turning to GUUCCGUUGGCGUAAUGGUAACGCGUUUCCCUCCUAAGGAGAAGACUGCGGGUUCGAGUCCCGUAGCGAACG [C27U C66G G67C], the yeast fitness is ≤ 0.5. Regarding GUUCCGUUGGCGUAAUGGUAACGCGUUUCCCUCCUAAGGAGAAGACUGCGGGUUCGACUCCCGCACGGAACG [C27U G58C U64C], the yeast fitness came out at 0.73. With GUUCCGUUGGCGUAAUGGUAACGCGUUUCCCUCCUAAGGAGAAGACUGCAGAUUCGAGCCCCGUAUGGAACG [C27U G50A G52A U59C C66U], the yeast fitness amounted to 0.53. The value for GUUCCGUUGGCGUAAUGGUAACGCGUUUCCCUCCUAAGGAGAAGACUGCGGGUUCGACCCCCGUACGGAGCG [C27U G58C U59C A70G] was ≤ 0.5; that for GUUCCGUUGGCGUAAUGGUAACGCGUUUCCCUCCUAAGGAGAAGACUGCGCGUUCGAGCCCCAUACGGAACG [C27U G51C U59C G63A] was ≤ 0.5. As to GUUCCGUUGGCGUAAUGGUAACGCGUUUCCCUCCUAAGGAGAAGACUGCGAGUUCGAGUCCCGUACGGAACG [C27U G51A], the yeast fitness came to 0.836. Then GUUCCGUUGGCGUAAUGGUAACGCGUUUCCCUCCUAAGGAGAAGACUACGGGUUCGAGUCCCGUACGGAUCG [C27U G48A A70U], with 0.775. The value for GUUCCGUUGGCGUAAUGGUAACGCGUUUCCCUCCUAAGCAGAAGACUGUGGGUUCGAGUCCCGUACGGAACG [C27U G39C C49U] was ≤ 0.5; that for GUUCCGUUGGCGUAAUGGUAACGCGUUUCCCACCUAAGGAGAAGACUGCGGGUUCGAGUCCCGUACGGUACG [C27U U32A A69U] was 0.774; that for GUUCCGUUGGCGUAAUGGUAACGCGUUUCCCUCCCGAGGAGAAGACUGCGGGUUCGAGUCCCGUACGGAACG [C27U U35C A36G] was 0.566. For GUUCCGUUGGCGUAAUGGUAACGCGUUUCCCUCCUAAAGAGAAGACUCCGGGUUCGAGUCCCGUACGGAACG [C27U G38A G48C], the yeast fitness came out at 0.562. On to GUUCCGUUGGCGUAAUGGUAACGCGUUUCCCUCCUAAGGAGAAGACUAUGGGUUCGAGUCCCGUGCGGAACG [C27U G48A C49U A65G], for which the yeast fitness amounted to 0.714. On to GUUCCGUUGGCGUAAUGGUAACGCGUUUCCCUCCUAAGGAGAAGACCGCGGGUUUGAGUCCGGUACGGUACG [C27U U47C C55U C62G A69U], for which the yeast fitness was ≤ 0.5.

On to GUUCCGUUGGCGUAAUGGUAACGCGUUUCCCUCCUAAGGAGAAGACUACGGGUUCGAGACCCGUACGGAACG [C27U G48A U59A], for which the yeast fitness was found to be 0.684. As for GUUCCGUUGGCGUAAUGGUAACGCGUUUCCCUCCUAAGGAGAACACUGCGGGUUCGAGUCCCGUUCGGAACG [C27U G44C A65U], the yeast fitness amounted to 0.691. As for GUUCCGUUGGCGUAAUGGUAACGCGUUUCCCUCCUAAGGAGAAGACUGCGGGUUCCAGUCCCGUAUGGAACG [C27U G56C C66U], the yeast fitness is ≤ 0.5.
